Reference: ChEMBL document CHEMBL1221229, “Phloroglucinol glycosides from the fresh fruits of Eucalyptus maideni” (J Nat Prod, 2010)
The source made the active and inactive calls. The rule behind the calls is not given here.

Legend:
Human alphaherpesvirus 1 = assay: Antiviral activity against HSV1 infected african green monkey Vero cells assessed as reduction of plaque formation after 3 days by using crystal violet stain; assay type: functional, organism-based
Method in brief: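 Vero cells in 24-well plates, grown 24 h, then infected with 30 PFU HSV-1 alongside serial sample dilutions in DMEM with 2% FBS (pH 7.2, NaHCO3/Hepes). The wells were overlaid with 1% methylcellulose medium and incubated 3 days. Monolayers were formalin-fixed and crystal violet-stained, and plaques counted by microscope. The 100% plaque-reducing concentration was read from graphic plots. Aciclovir was the positive control.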

[1] = Cytotoxicity against african green monkey Vero cells after 3 days by MTT assay; assay type: cell-based; settings: chlorocebus sabaeus, read-out: MNCC
Method in brief: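 Confluent Vero monolayers in 96-well plates were exposed in triplicate to serial sample dilutions in DMEM with 2% FBS (pH 7.2) for 3 days. MTT (5 mg/mL in PBS) was added for 4 h, and formazan was dissolved in DMSO with OD read at 540/630 nm. The value is the maximal concentration without cytotoxic effect relative to medium control.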

Question: Which results are given for `O=c1c(O[C@@H]2O[C@H](CO)[C@@H](O)[C@H](O)[C@H]2O[C@@H]2OC[C@@H](O)[C@H](O)[C@H]2O)c(-c2ccc(O)c(O)c2)oc2cc(O)cc(O)c12`?
Answer: inhibition (Human alphaherpesvirus 1): inactive; MNTC at 72 h [1]: 370 µM

Question: What does the source list for `O=c1c(O)c(-c2ccc(O)c(O)c2)oc2cc(O)cc(O)c12` [QUERCETIN]?
Answer: TIC (Human alphaherpesvirus 1): 0.33 mM; MNTC at 72 h [1]: < 20 µM

Question: For `O=c1cc(-c2ccc(O)c(O)c2)oc2cc(O)cc(O)c12` [LUTEOLIN], which inhibition (Human alphaherpesvirus 1) is on record?
Answer: The inhibition was “inactive”.

Question: And the MNTC at 72 h [1]?
Answer: The MNTC at 72 h was 700 µM.

Question: What does the source list for `O=c1cc(-c2cc(O)c(O)c(O[C@@H]3O[C@H](CO)[C@@H](O)[C@H](O)[C@H]3O)c2)oc2cc(O)cc(O)c12`?
Answer: inhibition (Human alphaherpesvirus 1): inactive; MNTC at 72 h [1]: 430 µM

Question: What does the source list for `O=c1c(O)c(-c2cc(O)c(O)c(O)c2)oc2cc(O)cc(O)c12` [MYRICETIN]?
Answer: TIC (Human alphaherpesvirus 1): 0.31 mM; MNTC at 72 h [1]: 310 µM

Question: With `CC(C)(O)[C@H]1CC=C(C(=O)OC[C@H]2O[C@@H](Oc3cc(C(=O)O)cc(O)c3O)[C@H](O)[C@@H](O)[C@@H]2O)CC1` as the molecule, how does the inhibition (Human alphaherpesvirus 1) read?
Answer: The inhibition was “inactive”.

Question: For `O=C(O)c1cc(O)c(O)c(O)c1` [GALLIC ACID], which inhibition (Human alphaherpesvirus 1) is on record?
Answer: Its inhibition is “inactive”.

Question: What about the MNTC at 72 h [1] of the same molecule?
Answer: Its MNTC at 72 h is 590 µM.

Question: For `CC(C)(O)[C@H]1CC=C(C(=O)OC[C@H]2O[C@@H](Oc3c(O)cc(C(=O)O)cc3O)[C@H](O)[C@@H](O)[C@@H]2O)CC1`, which inhibition (Human alphaherpesvirus 1) is on record?
Answer: Its inhibition is “inactive”.

Question: For `O=C[C@H](O)[C@@H](O)[C@H](O)[C@H](O)COC(=O)c1cc(O)c(O)c(O)c1`, which inhibition (Human alphaherpesvirus 1) is on record?
Answer: Its inhibition is “inactive”.

Question: What about the MNTC at 72 h [1] of the same molecule?
Answer: Its MNTC at 72 h is 9 µM.

Question: For `CC(C)(O)C1CC=C(C(=O)O)CC1` (racemic), which inhibition (Human alphaherpesvirus 1) is on record?
Answer: Its inhibition is “inactive”.

Question: What about the MNTC at 72 h [1] of the same molecule?
Answer: The MNTC at 72 h was greater than 1090 µM.

Question: What does the source list for `O=c1cc(-c2ccc(O)c(O[C@@H]3O[C@H](CO)[C@@H](O)[C@H](O)[C@H]3O)c2)oc2cc(O)cc(O)c12`?
Answer: inhibition (Human alphaherpesvirus 1): inactive; MNTC at 72 h [1]: 450 µM

Question: For `O=c1c(O[C@@H]2O[C@H](CO)[C@@H](O)[C@H](O)[C@H]2O)c(-c2ccc(O)c(O)c2)oc2cc(O)cc(O)c12` [ISOQUERCETIN], which inhibition (Human alphaherpesvirus 1) is on record?
Answer: Its inhibition is “inactive”.

Question: And the MNTC at 72 h [1]?
Answer: Its MNTC at 72 h is 430 µM.

Question: For `CC(C)(O)[C@H]1CC=C(C(=O)OC[C@H]2O[C@@H](OC(=O)[C@H]3CC[C@H](C(C)(C)O)CC3)[C@H](O)[C@@H](O)[C@@H]2O)CC1`, which inhibition (Human alphaherpesvirus 1) is on record?
Answer: Its inhibition is “inactive”.

Question: With `O=c1cc(-c2cc(O)c(O)c(O)c2)oc2cc(O)cc(O)c12` [TRICETIN] as the molecule, how does the inhibition (Human alphaherpesvirus 1) read?
Answer: Its inhibition is “inactive”.

Question: What about the MNTC at 72 h [1] of the same molecule?
Answer: The MNTC at 72 h was 40 µM.

Question: Which inhibition (Human alphaherpesvirus 1) does the source give for `COc1cc([C@@H]2c3cc(O)c(OC)cc3C[C@H](CO)[C@H]2CO[C@@H]2O[C@H](CO)[C@@H](O)[C@H](O)[C@H]2O)ccc1O` here?
Answer: The inhibition was “inactive”.

Question: With `COc1c(O)cc2c(=O)oc3c(O[C@@H]4O[C@@H](C)[C@H](O)[C@@H](O)[C@H]4O)c(O)cc4c(=O)oc1c2c34` as the molecule, how does the inhibition (Human alphaherpesvirus 1) read?
Answer: Its inhibition is “inactive”.

Question: And the MNTC at 72 h [1]?
Answer: The MNTC at 72 h was 430 µM.
